Experimental data: ChEMBL document CHEMBL1821702, “8,8-Dimethyldihydroberberine with improved bioavailability and oral efficacy on obese and diabetic mouse models” (Bioorg Med Chem, 2010)
Activity calls are given as the source filed them. No cut-off for these calls is given here.

Legend:
[1] = Stability in acidic buffer at pH 2 after 6 hrs by HPLC; type: physicochemical; conditions: acidic buffer, pH 2
How it was run: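 A 0.5 mg/mL solution in acetonitrile was adjusted to pH 2 with H3PO4 and analyzed over 6 h by HPLC. Conditions: C18 column at 25 °C, 58% acetonitrile in 0.05 mol/L KH2PO4/0.005 mol/L SDS, 1 mL/min, detection at 320 nm.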

[2] = Aqueous solubility of compound in distilled water; type: physicochemical
How it was run: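 Excess solid was suspended in distilled water and stirred 24 h at 25 ± 0.5 °C. The suspension was filtered, and dissolved concentration was measured by HPLC.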

[3] = Oral bioavailability in 12 hrs fasting Sprague-Dawley rat at 20 mg/kg; type: ADME, organism-based; conditions: in vivo
Mus musculus [4] = test: Antidiabetic activity in C57BLKS/J-db/db mouse assessed as alleviation of glucose tolerance at 50 mg/kg/day, po for 3 weeks by intraperitoneal glucose tolerance test; type: functional, organism-based
How it was run: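 Male and female C57BLKS/J-db/db mice, randomized at 6 weeks of age by body weight and fed glucose, were gavaged once daily in vehicle (0.5% microcrystalline cellulose, 1.6% lactose). For ipGTT, D-glucose was given at 2 g/kg ip, and blood glucose was read by glucometer at 0, 15, 30, 60, 90 and 120 min.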

Mus musculus [5] = test: Antidiabetic activity in C57BLKS/J-db/db mouse assessed as decrease in fed blood glucose level at 50 mg/kg/day, po for 3 weeks; type: functional; design: scale not given: the % may be the effect or the level left
Mus musculus [6] = test: Antidiabetic activity in C57BLKS/J-db/db mouse assessed as decrease in fed blood glucose level at 50 mg/kg/day, po for 4 weeks; type: functional; design: scale not given: the % may be the effect or the level left
Mus musculus [7] = test: Antidiabetic activity in C57BLKS/J-db/db mouse assessed as reduction of fasting blood glucose level at 50 mg/kg/day, po for 3 weeks; type: functional; design: scale not given: the % may be the effect or the level left
Mus musculus [8] = test: Antiobese activity in C57BLKS/J-db/db mouse assessed as decrease in plasma triglyceride level at 50 mg/kg/day, po […]; type: functional
How it was run: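 db/db mice were gavaged once daily in 0.5% microcrystalline cellulose/1.6% lactose vehicle for 6 weeks and killed after the final dose. Plasma triglycerides were measured with a colorimetric triglyceride assay kit.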

Mus musculus [9] = test: Toxicity in C57BLKS/J-db/db mouse assessed as change in body weight at 50 mg/kg/day, po for 6 weeks; type: organism-based; design: route oral; conditions: in vivo, 1008 h
How it was run: (§1)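 db/db mice (half male, half female) were dosed by oral gavage daily for 6 weeks in 0.5% microcrystalline cellulose/1.6% lactose vehicle. Body weight and food intake were recorded daily. Mice were killed after the final dose, and liver and fat depots were weighed and expressed relative to body weight.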

Mus musculus [10] = test: Toxicity in C57BLKS/J-db/db mouse assessed as change in food intake at 50 mg/kg/day, po for 6 weeks; type: organism-based; design: route oral; conditions: in vivo, 1008 h; how it was run: as §1
Mus musculus [11] = test: Toxicity in C57BLKS/J-db/db mouse assessed as reduction in liver weight at 50 mg/kg/day, po for 6 weeks; type: organism-based; design: route oral; scale not given: the % may be the effect or the level left; conditions: in vivo, 1008 h; how it was run: as §1
Mus musculus [12] = test: Antidiabetic activity in C57BLKS/J-db/db mouse assessed as decrease in area under curve at 50 mg/kg/day, po for 4 weeks by insulin tolerance test; type: functional; design: scale not given: the % may be the effect or the level left
Mus musculus [13] = test: Toxicity in C57BLKS/J-db/db mouse assessed as increase in subcutaneous fat at 50 mg/kg/day, po for 6 weeks; type: organism-based; design: route oral; conditions: in vivo, 1008 h; how it was run: as §1

`COc1ccc2c(c1OC)CN1CCc3cc4c(cc3C1=C2)OCO4` [DIHYDROBERBERINE] showed a decrease in content after 6 h at 6 h [1] of 17%, a solubility [2] of under 1000 µg/mL and a bioavailability [3] of 2.65%. For the same compound, the Activity (Mus musculus [4]) was “inactive”, the Activity (Mus musculus [5]) was 25% and the Activity (Mus musculus [6]) was 18%. For the same compound, the Activity (Mus musculus [7]) was 17%, the Activity (Mus musculus [8]) was “inactive” and the Activity (Mus musculus [9]) was “Non-toxic”. For the same compound, the Activity (Mus musculus [10]) was “Non-toxic”, the Activity (Mus musculus [11]) was 11% and the Activity (Mus musculus [12]) was 12%. For the same compound, the Activity (Mus musculus [13]) was 14%.
